In PubChem BioAssay one finds viability data, which are given here for 40 compounds.

Structures are written as SMILES. The source made the active and inactive calls.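 How the source made its calls, unless noted: active means viability at or below 30% in both replicate assays; inconclusive means viability at or below 30% in just one of the two assays; inactive means the rest.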

The nature of the first experiment: HUVEC growth inhibition – cell-based, human, primary screen (AID 575).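 Further: 100% = median of untreated cell wells with 0.1% DMSO on each plate.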 Conditions: HUVEC proliferation, CellTiter-Glo luminescence, 72 h; at 10 µM; hits give low values. The method, boiled down: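 Test system: HUVEC primary cells. Quantity: 1250 endothelial cells in each well. Dosing: single-point 10 µM, DMSO 0.1% final. Incubation: 72 h treatment at 37 °C. Measured by: CTG luminescence. Control set: DMSO cell controls and MePR drug controls. Plate: collagen-coated 384-well format.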
In general terms: ATP-based viability assays read luminescence as a measure of living cells.
For the compound `CCOC(=O)C1CCCN(C(=O)CNS(=O)(=O)c2ccc(Br)s2)C1` (stereo not given), the viability is 108% (inactive).

With `COc1ccc(CN(C)CC(=O)c2c(N)n(Cc3ccccc3)c(=O)n(C)c2=O)c(OC)c1`, the viability was 96.4% (inactive).

Consider `CC(CN1CCOCC1)(NS(=O)(=O)c1ccccc1)c1ccccc1` (stereo not given), for which the viability was 106% (inactive).

As for `CCOC(=O)CSC1=Nc2ccccc2C2=NC(CC(=O)NCc3cccs3)C(=O)N12` (stereo not given), the viability is 81.9% (inactive).

`Cc1ccc(-c2nn3c(C)nnc3s2)cc1N`: the viability is 83.5% (inactive).

For `CC1(C)C2CCC1(CS(=O)(=O)NCc1ccc(C(=O)O)cc1)C(=O)C2` (stereo not given), the viability was 103% (inactive).

Take `O=c1c2ccccc2c(C=Nc2ccc(Cl)cn2)c(O)n1-c1cc(Cl)ccc1N1CCOCC1`: the viability is 91.7% (inactive).

As for `O=C(Nc1ccc(S(=O)(=O)Nc2ccc(Cl)cc2)cc1)C1CCCO1` (stereo not given), the viability is 62% (inactive).

Turning to `CCOc1ccc(C(=O)Nc2cc(C)on2)cc1OCC`, the viability was 90.1% (inactive).

For the compound `O=C1CC(Cc2ccccc2)C(=O)N1CCc1ccc2c(c1)OCO2` (stereo not given), the viability is 97.7% (inactive).

Turning to `COc1ccccc1-c1nc(C(F)(F)F)c(OC)o1`, the viability is 104% (inactive).

`OCCn1c(CSc2nnc(-c3ccco3)n2-c2ccccc2)nc2ccc(Cl)cc21`: the viability was 68.7% (inactive).

Consider `COc1cc2c(cc1OC)CN(C(=O)COc1ccc(C#N)cc1)CC2`, for which the viability was 93% (inactive).

For the compound `CCOC(=O)NC(=O)CSc1nnc(C)s1`, the viability is 115% (inactive).

For the compound `CC1(C)CC(=O)C2=C(C1)Nc1nc(SCCN3CCOCC3)[nH]c(=O)c1C2c1cccs1` (stereo not given), the viability was 99.6% (inactive).

Consider `COc1ccc(C(=O)CSc2nnc(CNc3ccc(C)cc3C)o2)cc1`, for which the viability is 86.8% (inactive).

As to `CCCCc1cc(=O)oc2c(CN3CCCC3)c(O)c(Cl)cc12`, the viability is 98.2% (inactive).

Regarding `CCOc1ccccc1OCC(=O)NCc1ccco1`, the viability is 84.3% (inactive).

`COCCn1cc(C(=O)NCCCN2CCC(C)CC2)c2c3ccccc3n(C)c2c1=O`: the viability was 90.7% (inactive).

As to `Cc1nc(C)c(C(=O)OCC(=O)N2CCN(c3ccccc3)CC2)s1`, the viability is 108% (inactive).

As for `COC(=O)c1cc(Br)ccc1-c1ccc(/C=N/n2nnnc2N)o1`, the viability was 58.1% (inactive).

For the compound `O=C1c2ccccc2NC(c2ccco2)N1O` (stereo not given), the viability is 97.2% (inactive).

Consider `COc1cc(CN2CCC(C(=O)NC3CCCC3)CC2)ccc1O`, for which the viability was 109% (inactive).

In the case of `Cn1c(=O)n(C)c2cc(NC(=O)C(F)(F)F)ccc21`, the viability was 68.9% (inactive).

Take `Cc1nc(SCC(=O)CC(=O)OC(C)C)c(C#N)c(C)c1C`: the viability was 99.8% (inactive).

`COc1ccc(Br)cc1S(=O)(=O)N1CCOCC1`: the viability was 99.7% (inactive).

Turning to `CC(=O)CC(=O)Nc1ccccc1NC(C)=O`, the viability was 105% (inactive).

On to `Cn1c(=O)c2ccccc2n(Cc2ccccc2F)c1=O`, for which the viability is 101% (inactive).

Consider `Cc1ccc(NC(=O)c2ccco2)c(NC(=O)c2cccs2)c1`, for which the viability is 92% (inactive).

In the case of `CC(=O)N1C(=O)c2cccc3cccc(c23)C(=O)N1C(C)=O`, the viability was 96.1% (inactive).

With `CCCC(C)C1C(C#N)=C(N)Oc2cc(C)oc(=O)c21` (stereo not given), the viability was 98.4% (inactive).

In the case of `CC(C)OC(=O)CSc1nnc(-c2ccc(O)cc2)n1Cc1ccccc1`, the viability is 109% (inactive).

For the compound `Cn1c(=O)c(=O)n(C)c2cc(S(=O)(=O)N3CCCCC3)ccc21`, the viability is 111% (inactive).

As to `Cc1nc2ccc(NC(=O)NCc3ccco3)cc2s1`, the viability is 103% (inactive).

As to `Cc1cc(C)n(S(=O)(=O)c2cc(C(=O)O)c(Cl)cc2Cl)n1`, the viability is 102% (inactive).

On to `COc1ccccc1CC(=O)NCc1ccc2c(c1)OCO2`, for which the viability is 106% (inactive).

As to `CCOC(=O)C1=C(C)N(C)C(C)=C(C(=O)OCC)C1c1cccnc1`, the viability is 97.5% (inactive).

Turning to `C#CCN1C(=O)C(O)(CC(=O)c2cc(OC)ccc2OC)c2ccccc21` (stereo not given), the viability is 78.6% (inactive).

As to `Cc1nc(SCC(=O)NCc2ccco2)c2c(C)c(C)sc2n1`, the viability is 81.7% (inactive).

With `CCOc1ccc(N2CC(C(=O)Nc3ccc(F)cc3F)CC2=O)cc1` (stereo not given), the viability was 110% (inactive).

The nature of the next experiment: growth inhibitors of H69AR lung tumor, primary screen, human, duplicate replicates (AID 580;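 active means viability at or under a set limit in both replicates, limit being median viability minus 3 SD, cut at about 48% in these data, passing the limit was not always enough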;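 further: 100% = mean luminescence of untreated wells and 0% = no signal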). To be noted: H69AR lung tumor cells viability, ATP luminescence, 72 h; at 10 µM; hits give low values.
As to `CCOC(=O)C1CCCN(C(=O)CNS(=O)(=O)c2ccc(Br)s2)C1` (stereo not given), the viability is 95.7% (inactive).

Turning to `COc1ccc(CN(C)CC(=O)c2c(N)n(Cc3ccccc3)c(=O)n(C)c2=O)c(OC)c1`, the viability was 93.9% (inactive).

As to `CC(CN1CCOCC1)(NS(=O)(=O)c1ccccc1)c1ccccc1` (stereo not given), the viability was 95.9% (inactive).

`CCOC(=O)CSC1=Nc2ccccc2C2=NC(CC(=O)NCc3cccs3)C(=O)N12` (stereo not given): the viability was 91.7% (inactive).

Take `Cc1ccc(-c2nn3c(C)nnc3s2)cc1N`: the viability was 94.7% (inactive).

Consider `CC1(C)C2CCC1(CS(=O)(=O)NCc1ccc(C(=O)O)cc1)C(=O)C2` (stereo not given), for which the viability is 108% (inactive).

As to `O=c1c2ccccc2c(C=Nc2ccc(Cl)cn2)c(O)n1-c1cc(Cl)ccc1N1CCOCC1`, the viability was 89.1% (inactive).

Turning to `O=C(Nc1ccc(S(=O)(=O)Nc2ccc(Cl)cc2)cc1)C1CCCO1` (stereo not given), the viability was 90.2% (inactive).

`CCOc1ccc(C(=O)Nc2cc(C)on2)cc1OCC`: the viability was 89.9% (inactive).

As for `O=C1CC(Cc2ccccc2)C(=O)N1CCc1ccc2c(c1)OCO2` (stereo not given), the viability was 102% (inactive).

Turning to `COc1ccccc1-c1nc(C(F)(F)F)c(OC)o1`, the viability is 91.9% (inactive).

Turning to `OCCn1c(CSc2nnc(-c3ccco3)n2-c2ccccc2)nc2ccc(Cl)cc21`, the viability is 84.9% (inactive).

On to `COc1cc2c(cc1OC)CN(C(=O)COc1ccc(C#N)cc1)CC2`, for which the viability was 84.8% (inactive).

Consider `CCOC(=O)NC(=O)CSc1nnc(C)s1`, for which the viability was 105% (inactive).

As to `CC1(C)CC(=O)C2=C(C1)Nc1nc(SCCN3CCOCC3)[nH]c(=O)c1C2c1cccs1` (stereo not given), the viability was 89.9% (inactive).

For `COc1ccc(C(=O)CSc2nnc(CNc3ccc(C)cc3C)o2)cc1`, the viability is 82.2% (inactive).

As for `CCCCc1cc(=O)oc2c(CN3CCCC3)c(O)c(Cl)cc12`, the viability was 96.6% (inactive).

Take `CCOc1ccccc1OCC(=O)NCc1ccco1`: the viability was 85.3% (inactive).

In the case of `COCCn1cc(C(=O)NCCCN2CCC(C)CC2)c2c3ccccc3n(C)c2c1=O`, the viability was 88.8% (inactive).

On to `Cc1nc(C)c(C(=O)OCC(=O)N2CCN(c3ccccc3)CC2)s1`, for which the viability is 95.8% (inactive).

On to `COC(=O)c1cc(Br)ccc1-c1ccc(/C=N/n2nnnc2N)o1`, for which the viability was 80.6% (inactive).

Consider `O=C1c2ccccc2NC(c2ccco2)N1O` (stereo not given), for which the viability was 96.5% (inactive).

In the case of `COc1cc(CN2CCC(C(=O)NC3CCCC3)CC2)ccc1O`, the viability was 94.7% (inactive).

Turning to `Cn1c(=O)n(C)c2cc(NC(=O)C(F)(F)F)ccc21`, the viability was 97.4% (inactive).

On to `Cc1nc(SCC(=O)CC(=O)OC(C)C)c(C#N)c(C)c1C`, for which the viability is 95% (inactive).

Take `COc1ccc(Br)cc1S(=O)(=O)N1CCOCC1`: the viability is 87.2% (inactive).

In the case of `CC(=O)CC(=O)Nc1ccccc1NC(C)=O`, the viability is 101% (inactive).

Take `Cn1c(=O)c2ccccc2n(Cc2ccccc2F)c1=O`: the viability was 85.2% (inactive).

For `Cc1ccc(NC(=O)c2ccco2)c(NC(=O)c2cccs2)c1`, the viability is 88.8% (inactive).

For the compound `CC(=O)N1C(=O)c2cccc3cccc(c23)C(=O)N1C(C)=O`, the viability is 91.8% (inactive).

Turning to `CCCC(C)C1C(C#N)=C(N)Oc2cc(C)oc(=O)c21` (stereo not given), the viability was 85.7% (inactive).

In the case of `CC(C)OC(=O)CSc1nnc(-c2ccc(O)cc2)n1Cc1ccccc1`, the viability was 80.8% (inactive).

As to `Cn1c(=O)c(=O)n(C)c2cc(S(=O)(=O)N3CCCCC3)ccc21`, the viability was 100% (inactive).

On to `Cc1nc2ccc(NC(=O)NCc3ccco3)cc2s1`, for which the viability is 90.6% (inactive).

For the compound `Cc1cc(C)n(S(=O)(=O)c2cc(C(=O)O)c(Cl)cc2Cl)n1`, the viability is 82.6% (inactive).

Turning to `COc1ccccc1CC(=O)NCc1ccc2c(c1)OCO2`, the viability is 93.5% (inactive).

As for `CCOC(=O)C1=C(C)N(C)C(C)=C(C(=O)OCC)C1c1cccnc1`, the viability was 92.4% (inactive).

Turning to `C#CCN1C(=O)C(O)(CC(=O)c2cc(OC)ccc2OC)c2ccccc21` (stereo not given), the viability is 38.7% (active).

With `Cc1nc(SCC(=O)NCc2ccco2)c2c(C)c(C)sc2n1`, the viability was 86.6% (inactive).

Take `CCOc1ccc(N2CC(C(=O)Nc3ccc(F)cc3F)CC2=O)cc1` (stereo not given): the viability is 111% (inactive).

In general, viability refers to a read-out of living cells in per cent, often relative to untreated cells.
